Each block holds one compound with its values, some of them ahead of it.
Assays:
[1] = In vivo pharmacokinetic study of VEN and ODV in rats with or without vonoprazan; set-up: species or system Sprague-Dawley rats; details: rat; for AUC(0-t) / AUC(0-inf) / CL/F / Cmax / MRT last / MRT inf / Tmax / Vd/F / half-life: male, Sprague-Dawley, plasma, po, 20 mg/kg, rat plasma, VEN 20 mg/kg oral; for CL/F: CLz/F; for MRT last: MRT(0-t); for MRT inf: MRT(0-∞); for Vd/F: Vz/F; for half-life: t1/2z
[2] = Stability of VEN and ODV in rat plasma under different storage conditions; assay type: in vitro ADME; details: for Stability, Accuracy RE (%): n = 6
[3] = Enzyme kinetics; assay type: in vitro ADME; details: rat, rat liver microsomes, pH 7.4
Summary of the method: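 Rat liver microsomes (1 mg/mL) were incubated in 100 mM potassium phosphate pH 7.4 with 10 mM NADPH and venlafaxine. After 5 min pre-incubation at 37°C, NADPH started a 30 min reaction, stopped with ice-cold acetonitrile containing diazepam internal standard. ODV formation was quantified by UPLC-MS/MS. Km came from nonlinear regression of velocity versus substrate concentration on duplicate or triplicate determinations.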

[4] = tested on: rat liver microsomes; assay: Effect of vonoprazan on the metabolism of VEN; assay type: in vitro ADME; details: RLMs
Summary of the method: (§1)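 Male Sprague–Dawley rat liver microsomes were prepared by differential centrifugation (9000 × g, then 105,000 × g). After 5 min pre-incubation at 37°C, NADPH started a 30 min reaction, stopped with ice-cold acetonitrile. ODV was measured by UPLC-MS/MS against a diazepam internal standard, in triplicate, and analysed by Lineweaver–Burk plots with slope and intercept replots.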

[5] = tested on: venlafaxine O-demethylation (ODV formation) in rat liver microsomes; no CYP named; assay: Effect of vonoprazan on the metabolism of VEN; assay type: in vitro ADME; details: rat, rat liver microsomes, pH 7.4, probe venlafaxine (VEN), 2-16 μM
Summary of the method: as §1

[6] = + vonoprazan 5 mg/kg oral, 7 days
[7] = + vonoprazan 20 mg/kg oral, 7 days
[8] = VEN 20 mg/kg oral + vonoprazan 5 mg/kg
[9] = VEN 20 mg/kg oral + vonoprazan 20 mg/kg
[10] = 4°C, 24h, high QC (VEN 300, ODV 60 ng·mL^−1)
[11] = 4°C, 24h, low QC (VEN 3, ODV 0.6 ng·mL^−1)
[12] = Room Temperature, 6h, high QC (VEN 300, ODV 60 ng·mL^−1)
[13] = Room Temperature, 6h, low QC (VEN 3, ODV 0.6 ng·mL^−1)
[14] = −80°C, 7 Days, high QC (VEN 300, ODV 60 ng·mL^−1)
[15] = −80°C, 7 Days, low QC (VEN 3, ODV 0.6 ng·mL^−1)

AUC(0-t) [1, 6]: 221 ± 31.5 ng·h/mL
AUC(0-t) [1, 7]: 469 ± 68.6 ng·h/mL
AUC(0-t) ([1]; without vonoprazan (control)): 155 ± 36.6 ng·h/mL
AUC(0-inf) [1, 6]: 225 ± 31.7 ng·h/mL
AUC(0-inf) [1, 7]: 492 ± 79.8 ng·h/mL
AUC(0-inf) ([1]; without vonoprazan (control)): 161 ± 43.5 ng·h/mL
CL/F [1, 6]: 1510 mL/min/kg
CL/F [1, 7]: 696 mL/min/kg
CL/F ([1]; without vonoprazan (control)): 2200 mL/min/kg
Cmax [1, 6]: 69.7 ± 30.1 ng/mL
Cmax [1, 7]: 109 ± 13.4 ng/mL
Cmax ([1]; without vonoprazan (control)): 58.1 ± 14.1 ng/mL
MRT last [1, 6]: 3.08 ± 0.48 h
MRT last [1, 7]: 3.92 ± 0.38 h
MRT last ([1]; without vonoprazan (control)): 2.82 ± 0.55 h
MRT inf [1, 6]: 3.28 ± 0.49 h
MRT inf [1, 7]: 4.44 ± 0.52 h
MRT inf ([1]; without vonoprazan (control)): 3.2 ± 1.16 h
Tmax [1, 6]: 57 ± 22.2 min
Tmax [1, 7]: 156 ± 33 min
Tmax ([1]; without vonoprazan (control)): 45 ± 10.8 min
Vd/F [1, 6]: 260 ± 41.5 L/kg
Vd/F [1, 7]: 142 ± 30.4 L/kg
Vd/F ([1]; without vonoprazan (control)): 374 ± 170 L/kg
half-life [1, 6]: 121 ± 21.6 min
half-life [1, 7]: 146 ± 45 min
half-life ([1]; without vonoprazan (control)): 123 ± 63 min
Increase of the metabolite (M. R.) compared with control group [1, 8]: 0.87 fold
Decrease of CLz/F compared with control group [1, 9]: 68.33%
Decrease of Vz/F compared with control group [1, 9]: 62.08%
Elevation of Cmax compared with control group [1, 9]: 0.88 fold
Elevation of Tmax compared with control group [1, 9]: 2.46 fold
Increase of AUC(0-∞) compared with control group [1, 9]: 2.05 fold
Increase of MRT(0-∞) compared with control group [1, 9]: 0.39 fold
Increase of the metabolite (M. R.) compared with control group [1, 9]: 1.34 fold
Stability, Accuracy RE (%) [2, 10]: 108.96%
Stability, Accuracy RE (%) [2, 11]: 112.11%
Stability, Accuracy RE (%) [2, 12]: 109.57%
Stability, Accuracy RE (%) [2, 13]: 107.58%
Stability, Accuracy RE (%) [2, 14]: 106.85%
Stability, Accuracy RE (%) [2, 15]: 105.72%
Structure (SMILES): CN(C)CC(c1ccc(O)cc1)C1(O)CCCCC1 (stereo not shown) [ODV, O-desmethylvenlafaxine]

Structure (SMILES): COc1ccc(C(CN(C)C)C2(O)CCCCC2)cc1 (stereo not shown) [VEN, Venlafaxine]
Km at 30 min [3]: 8.28 µM
AUC(0-t) [1, 6]: 689 ± 161 ng·h/mL
AUC(0-t) [1, 7]: 1910 ng·h/mL
AUC(0-t) ([1]; without vonoprazan (control)): 260 ± 102 ng·h/mL
AUC(0-inf) [1, 6]: 694 ± 163 ng·h/mL
AUC(0-inf) [1, 7]: 1920 ng·h/mL
AUC(0-inf) ([1]; without vonoprazan (control)): 261 ± 101 ng·h/mL
CL/F [1, 6]: 500 mL/min/kg
CL/F [1, 7]: 192 mL/min/kg
CL/F ([1]; without vonoprazan (control)): 1460 mL/min/kg
Cmax [1, 6]: 261 ± 110 ng/mL
Cmax [1, 7]: 525 ± 115 ng/mL
Cmax ([1]; without vonoprazan (control)): 127 ± 41.5 ng/mL
MRT last [1, 6]: 2.44 ± 0.3 h
MRT last [1, 7]: 3.28 ± 0.52 h
MRT last ([1]; without vonoprazan (control)): 2.09 ± 0.18 h
MRT inf [1, 6]: 2.52 ± 0.43 h
MRT inf [1, 7]: 3.36 ± 0.56 h
MRT inf ([1]; without vonoprazan (control)): 2.12 ± 0.17 h
Tmax [1, 6]: 57 ± 22.2 min
Tmax [1, 7]: 156 ± 33 min
Tmax ([1]; without vonoprazan (control)): 42 ± 12.6 min
Vd/F [1, 6]: 62.1 ± 15.4 L/kg
Vd/F [1, 7]: 19.9 ± 7.19 L/kg
Vd/F ([1]; without vonoprazan (control)): 187 ± 130 L/kg
half-life [1, 6]: 88.8 ± 27.6 min
half-life [1, 7]: 76.8 ± 31.8 min
half-life ([1]; without vonoprazan (control)): 83.4 ± 19.2 min
Decrease of Clz/F compared with control group [1, 8]: 65.73%
Increase of Cmax compared with control group [1, 8]: 1.05 fold
Decrease of CLz/F compared with control group [1, 9]: 86.87%
Decrease of Vz/F compared with control group [1, 9]: 89.35%
Elevation of Cmax compared with control group [1, 9]: 3.12 fold
Elevation of Tmax compared with control group [1, 9]: 2.71 fold
Increase of AUC(0-∞) compared with control group [1, 9]: 6.37 fold
Increase of MRT(0-∞) compared with control group [1, 9]: 0.58 fold
Stability, accuracy range over three QC levels and three storage conditions ([2]; 4°C 24 hours, room temperature 4 hours, −80°C 7 days): 99.68–111.18%
Stability, Accuracy RE (%) [2, 10]: 106.95%
Stability, Accuracy RE (%) [2, 11]: 108.99%
Stability, Accuracy RE (%) [2, 12]: 102.08%
Stability, Accuracy RE (%) [2, 13]: 102.90%
Stability, Accuracy RE (%) [2, 14]: 105.33%
Stability, Accuracy RE (%) [2, 15]: 99.68%

Ki’ (inhibition of VEN metabolism) ([4]; mixed inhibition, Lineweaver-Burk): 11.29 µM
Ki ([4]; read-out: Ki (inhibition of VEN metabolism), mixed inhibition, Lineweaver-Burk): 23.1 µM
IC50 at 30 min [5]: 5.54 µM
Structure (SMILES): CNCc1cc(-c2ccccc2F)n(S(=O)(=O)c2cccnc2)c1 [Vonoprazan]
Inhibition mechanism on VEN metabolism ([4]; competitive plus non-competitive): mixed inhibition
